“And” between values parts separate entries of the source, which are not always exact repeats. Equal entries are not always repeated.
Target: T1, Adenosine receptor A1 (Bos taurus, UniProt P28190)
T1 sequence (P28190 whole entry): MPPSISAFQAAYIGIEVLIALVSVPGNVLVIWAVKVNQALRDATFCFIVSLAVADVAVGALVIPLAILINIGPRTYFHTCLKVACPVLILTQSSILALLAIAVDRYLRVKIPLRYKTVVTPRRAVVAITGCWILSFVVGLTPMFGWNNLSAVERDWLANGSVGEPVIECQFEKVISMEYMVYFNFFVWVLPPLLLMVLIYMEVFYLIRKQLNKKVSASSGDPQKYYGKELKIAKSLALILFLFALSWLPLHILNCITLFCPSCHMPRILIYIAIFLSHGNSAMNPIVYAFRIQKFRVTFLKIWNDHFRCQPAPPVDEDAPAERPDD
Assay: Displacement of [3H]CPX from Adenosine A1 receptor of bovine brain cerebral cortex membranes
Type: tissue-based
Outline: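 Competition binding at room temperature in 50 mM Tris·HCl, 0.02% CHAPS, pH 7.4. Mixture held 0.2 nM [3H]CPX, 25 µg bovine cerebral cortex membranes and 0.2 U/mL adenosine deaminase. Membranes were added to start binding, and incubation was stopped after 2 h by glass-fibre filtration. Bound radioactivity was counted by liquid scintillation. Nonspecific binding was defined with 10 µM (R)-PIA. Ki came from nonlinear curve fitting as the geometric mean (95% confidence limits) of 3-5 experiments in duplicate.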

| Ki | Compound |
| --- | --- |
| 0.183 nM | CCCn1c(=O)c2nc(C3CCCC3)[nH]c2n(CCCF)c1=O |
| 0.094 nM | CCCn1c(=O)c2[nH]c(C3CCCC3)nc2n(CC(C)F)c1=O (stereo unspecified) |
| 0.216 nM | CCCn1c(=O)n(CCCF)c(=O)c2nc(C3CCCC3)[nH]c21 |
| 0.286 nM | CCCn1c(=O)n(COCC)c(=O)c2[nH]c(C3CCCC3)nc21 |
| 0.237 nM | CCCn1c(=O)c2nc(C3CCCC3)[nH]c2n(C/C=C/I)c1=O |
| 0.31 nM | CCCn1c(=O)c2nc(C3CCCC3)[nH]c2n(C)c1=O |
| 0.526 nM | CCCn1c(=O)n(C)c(=O)c2[nH]c(C3CCCC3)nc21 |
| 1.23 nM | CCCn1c(=O)n(CC(C)F)c(=O)c2[nH]c(C3CCCC3)nc21 (stereo unspecified) |
| 149 nM | CCCn1c(=O)[nH]c2nc(C3CCCC3)n(C)c2c1=O |
| 0.493 nM | CCCn1c(=O)c2nc(C3CCCC3)[nH]c2n(CCOC)c1=O |
| 0.155 nM and 0.17 nM | CCCn1c(=O)c2[nH]c(C3CCCC3)nc2n(CCC)c1=O [1,3-DIPROPYL-8-CYCLOPENTYLXANTHINE [DPCPX]] |

— ChEMBL document CHEMBL1131472, “A1 adenosine receptor antagonists as ligands for positron emission tomography (PET) and single-photon emission tomography (SPET)” (J Med Chem, 1998)
